ChEMBL document CHEMBL4004832, “Synthesis, surfactant properties and antimicrobial activities of methyl glycopyranoside ethers” (2017)
≈ marks a conversion by molar mass, not a printed value.

Key:
[1] = Surfactant property of the compound in water assessed as critical micelle concentration or minimal hydrotropic concentration by platinum rod based tensiometric method
How it was run: (§1)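 Surface tension of aqueous solutions was measured by a rod method based on the Wilhelmy plate. Water was progressively concentrated with a stock surfactant solution at constant volume. At each concentration, readings continued until stable (SD of the last 5 values 0.2 mN/m). MHC or CMC and the plateau γsat were taken from the tension vs concentration curves.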

Escherichia coli = experiment: Antibacterial activity against Escherichia coli ATCC 8739 after 18 hrs by broth microdilution assay; type: functional; details: ATCC 8739, 18 h
Pseudomonas aeruginosa = experiment: Antibacterial activity against Pseudomonas aeruginosa ATCC 27853 after 18 hrs by broth microdilution assay; type: functional; details: ATCC 27853, 18 h
Listeria monocytogenes [2] = experiment: Antibacterial activity against Listeria monocytogenes CIP 103575 after 18 hrs by broth microdilution assay; type: functional; details: CIP 103575, 18 h
How it was run: (§2)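 Broth MIC testing on Gram-positive strains followed CLSI M100-S17 recommendations. […] Values are in mmol/L. Amoxicillin was the control for Listeria and Enterococcus strains and oxacillin for S. aureus strains.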

Staphylococcus aureus [3] = experiment: Antibacterial activity against Staphylococcus aureus ATCC 29213 after 18 hrs by broth microdilution assay; type: functional; details: ATCC 29213, 18 h; how it was run: as §2
Enterococcus faecalis [4] = experiment: Antibacterial activity against Enterococcus faecalis ATCC 29212 after 18 hrs by broth microdilution assay; type: functional; details: ATCC 29212, 18 h; how it was run: as §2
[5] = Surfactant property of the compound in aqueous solution assessed as critical micelle concentration or minimal hydrotropic concentration; how it was run: as §1
Listeria monocytogenes [6] = experiment: Antibacterial activity against Listeria monocytogenes isolate 015189074801 after 18 hrs by broth microdilution assay; type: functional; details: isolate 015189074801, 18 h; how it was run: as §2
Listeria monocytogenes [7] = experiment: Antibacterial activity against Listeria monocytogenes isolate 015170199001 after 18 hrs by broth microdilution assay; type: functional; details: isolate 015170199001, 18 h; how it was run: as §2
Listeria monocytogenes [8] = experiment: Antibacterial activity against Listeria monocytogenes isolate 015181840701 after 18 hrs by broth microdilution assay; type: functional; details: isolate 015181840701, 18 h; how it was run: as §2
Enterococcus faecalis [9] = experiment: Antibacterial activity against Enterococcus faecalis isolate 015206179901 after 18 hrs by broth microdilution assay; type: functional; details: isolate 015206179901, 18 h; how it was run: as §2
Enterococcus faecium [10] = experiment: Antibacterial activity against Enterococcus faecium CIP 103510 after 18 hrs by broth microdilution assay; type: functional; details: CIP 103510, 18 h
How it was run: (§3)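 Enterococcus faecium strains (reference, clinical isolates, VanA isolate) tested by MIC following CLSI recommendations (M100-S17), with amoxicillin as control. […] Values are expressed in mmol/L.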

Enterococcus faecium [11] = experiment: Antibacterial activity against […] Enterococcus faecium isolate 0151850763 after 18 hrs by broth microdilution assay; type: functional; details: isolate 0151850763, 18 h; how it was run: as §3
Enterococcus faecium [12] = experiment: Antibacterial activity against Enterococcus faecium isolate 015205731401 after 18 hrs by broth microdilution assay; type: functional; details: isolate 015205731401, 18 h; how it was run: as §2
Enterococcus faecium [13] = experiment: Antibacterial activity against Enterococcus faecium isolate 015205261801 after 18 hrs by broth microdilution assay; type: functional; details: isolate 015205261801, 18 h; how it was run: as §3
Staphylococcus aureus [14] = experiment: Antibacterial activity against Staphylococcus aureus ATCC 25923 after 18 hrs by broth microdilution assay; type: functional; details: ATCC 25923, 18 h
How it was run: (§4)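 Staphylococcus aureus reference strains and methicillin- and daptomycin-resistant isolates tested by MIC according to CLSI guidance (M100-S17), with oxacillin as control. The endpoint is the lowest concentration with no growth in all replicates versus a negative control at 18 h. Values are reported in mmol/L.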

Staphylococcus aureus [15] = experiment: Antibacterial activity against methicillin-resistant Staphylococcus aureus LAC USA300 after 18 hrs by broth microdilution assay; type: functional; how it was run: as §4
Staphylococcus aureus [16] = experiment: Antibacterial activity against methicillin-resistant Staphylococcus aureus Mu3 after 18 hrs by broth microdilution assay; type: functional; details: Mu3, 18 h; how it was run: as §4
Staphylococcus aureus [17] = experiment: Antibacterial activity against methicillin-resistant Staphylococcus aureus isolate HT 2004-0012 after 18 hrs by broth microdilution assay; type: functional; details: isolate HT 2004-0012, 18 h; how it was run: as §4
Staphylococcus aureus [18] = experiment: Antibacterial activity against methicillin-resistant Staphylococcus aureus isolate LY 1999-0053 after 18 hrs by broth microdilution assay; type: functional; details: isolate LY 1999-0053, 18 h; how it was run: as §4
Staphylococcus aureus [19] = experiment: Antibacterial activity against methicillin-resistant Staphylococcus aureus isolate HT 2002-0417 after 18 hrs by broth microdilution assay; type: functional; details: isolate HT 2002-0417, 18 h; how it was run: as §4
Staphylococcus aureus [20] = experiment: Antibacterial activity against methicillin-resistant Staphylococcus aureus isolate HT 2006-1004 after 18 hrs by broth microdilution assay; type: functional; details: isolate HT 2006-1004, 18 h; how it was run: as §4
Staphylococcus aureus [21] = experiment: Antibacterial activity against daptomycin-resistant Staphylococcus aureus isolate ST 2015-0188 after 18 hrs by broth microdilution assay; type: functional; details: isolate ST 2015-0188, 18 h; how it was run: as §4
Staphylococcus aureus [22] = experiment: Antibacterial activity against daptomycin-resistant Staphylococcus aureus isolate ST 2014-1288 after 18 hrs by broth microdilution assay; type: functional; details: isolate ST 2014-1288, 18 h; how it was run: as §4
Staphylococcus aureus [23] = experiment: Antibacterial activity against daptomycin-resistant Staphylococcus aureus isolate ST 2015-0989 after 18 hrs by broth microdilution assay; type: functional; details: isolate ST 2015-0989, 18 h; how it was run: as §4

CCCC[C@@H]1OC[C@H]2O[C@H](OC)[C@H](O)[C@@H](O)[C@@H]2O1
CMC [1]: 82 mmol/L | MIC (Escherichia coli): > 4000 µM | MIC (Pseudomonas aeruginosa): > 4000 µM | MIC (Listeria monocytogenes [2]): > 4000 µM | MIC (Staphylococcus aureus [3]): > 4000 µM | MIC (Enterococcus faecalis [4]): > 4000 µM

CCCCCCCCCCCC(=O)OC[C@H]1O[C@H](O[C@H]2[C@H](O)[C@@H](O)C(O)O[C@@H]2CO)[C@H](O)[C@@H](O)[C@@H]1O (some centres undefined)
CMC [5]: 0.24 mmol/L

CCCCCCCCCCCCOC[C@H]1O[C@H](OC)[C@H](O)[C@@H](O)[C@@H]1O
CMC [1]: 0.03 mmol/L | MIC (Listeria monocytogenes [2]): 40 µM (≈ 14.5 µg/mL) | MIC (Staphylococcus aureus [3]): 40 µM (≈ 14.5 µg/mL)

CCCCCCC[C@@H]1OC[C@H]2O[C@H](OC)[C@H](O)[C@@H](O)[C@@H]2O1
CMC [1]: 2.5 mmol/L | MIC (Escherichia coli): > 4000 µM | MIC (Pseudomonas aeruginosa): > 4000 µM | MIC (Listeria monocytogenes [2]): 2000 µM (≈ 609 µg/mL) | MIC (Staphylococcus aureus [3]): > 4000 µM | MIC (Enterococcus faecalis [4]): > 4000 µM

CCCCCCCCCCC[C@@H]1OC[C@H]2O[C@@H](OC)[C@H](O)[C@@H](O)[C@@H]2O1
MIC (Listeria monocytogenes [2]): 40 µM (≈ 14.4 µg/mL) | MIC (Staphylococcus aureus [3]): 180 µM (≈ 64.9 µg/mL) | MIC (Enterococcus faecalis [4]): 180 µM (≈ 64.9 µg/mL) | MIC (Listeria monocytogenes [6]): 40 µM (≈ 14.4 µg/mL) | MIC (Listeria monocytogenes [7]): 40 µM (≈ 14.4 µg/mL) | MIC (Listeria monocytogenes [8]): 180 µM (≈ 64.9 µg/mL) | MIC (Enterococcus faecalis [9]): 90 µM (≈ 32.4 µg/mL) | MIC (Enterococcus faecium [10]): 90 µM (≈ 32.4 µg/mL) | MIC (Enterococcus faecium [11]): 90 µM (≈ 32.4 µg/mL) | MIC (Enterococcus faecium [12]): 40 µM (≈ 14.4 µg/mL) | MIC (Enterococcus faecium [13]): 20 µM (≈ 7.21 µg/mL) | MIC (Staphylococcus aureus [14]): 180 µM (≈ 64.9 µg/mL) | MIC (Staphylococcus aureus [15]): 180 µM (≈ 64.9 µg/mL) | MIC (Staphylococcus aureus [16]): 180 µM (≈ 64.9 µg/mL) | MIC (Staphylococcus aureus [17]): 180 µM (≈ 64.9 µg/mL) | MIC (Staphylococcus aureus [18]): 180 µM (≈ 64.9 µg/mL) | MIC (Staphylococcus aureus [19]): 370 µM (≈ 133 µg/mL) | MIC (Staphylococcus aureus [20]): 180 µM (≈ 64.9 µg/mL) | MIC (Staphylococcus aureus [21]): 180 µM (≈ 64.9 µg/mL) | MIC (Staphylococcus aureus [22]): 180 µM (≈ 64.9 µg/mL) | MIC (Staphylococcus aureus [23]): 180 µM (≈ 64.9 µg/mL)

CCCCCCCCCCCCO[C@H]1[C@H](O)[C@@H](O)[C@@H](OC)O[C@@H]1CO
CMC [1]: 0.046 mmol/L

CCCCCCCCCCCC(=O)OC[C@H]1O[C@H](OC)[C@H](O)[C@@H](O)[C@@H]1O
CMC [5]: 0.052 mmol/L | MIC (Listeria monocytogenes [2]): 80 µM (≈ 30.1 µg/mL) | MIC (Staphylococcus aureus [3]): 320 µM (≈ 120 µg/mL)

CCCCCCCCCCCC(=O)OC[C@H]1O[C@H](O[C@]2(CO)O[C@H](CO)[C@@H](O)[C@@H]2O)[C@H](O)[C@@H](O)[C@@H]1O
CMC [5]: 0.25 mmol/L

CCCCCCCCCCCCO[C@@H]1O[C@H](CO)C(O[C@H]2O[C@H](CO)[C@@H](O)[C@H](O)[C@H]2O)[C@H](O)[C@H]1O (single isomer, unassigned)
CMC [5]: 0.2 mmol/L

CCCCCCCCCCCCO[C@H]1[C@H](OC)O[C@@H](C)[C@H](O)[C@H]1O
MIC (Listeria monocytogenes [2]): 90 µM (≈ 31.2 µg/mL) | MIC (Staphylococcus aureus [3]): 50 µM (≈ 17.3 µg/mL) | MIC (Enterococcus faecalis [4]): 50 µM (≈ 17.3 µg/mL) | MIC (Listeria monocytogenes [6]): 90 µM (≈ 31.2 µg/mL) | MIC (Listeria monocytogenes [7]): 90 µM (≈ 31.2 µg/mL) | MIC (Listeria monocytogenes [8]): 90 µM (≈ 31.2 µg/mL) | MIC (Enterococcus faecalis [9]): 50 µM (≈ 17.3 µg/mL) | MIC (Enterococcus faecium [10]): 50 µM (≈ 17.3 µg/mL) | MIC (Enterococcus faecium [11]): 50 µM (≈ 17.3 µg/mL) | MIC (Enterococcus faecium [12]): 20 µM (≈ 6.93 µg/mL) | MIC (Enterococcus faecium [13]): 50 µM (≈ 17.3 µg/mL) | MIC (Staphylococcus aureus [14]): 90 µM (≈ 31.2 µg/mL) | MIC (Staphylococcus aureus [15]): 90 µM (≈ 31.2 µg/mL) | MIC (Staphylococcus aureus [16]): 180 µM (≈ 62.4 µg/mL) | MIC (Staphylococcus aureus [17]): 50 µM (≈ 17.3 µg/mL) | MIC (Staphylococcus aureus [18]): 90 µM (≈ 31.2 µg/mL) | MIC (Staphylococcus aureus [19]): 90 µM (≈ 31.2 µg/mL) | MIC (Staphylococcus aureus [20]): 90 µM (≈ 31.2 µg/mL) | MIC (Staphylococcus aureus [21]): 180 µM (≈ 62.4 µg/mL) | MIC (Staphylococcus aureus [22]): 90 µM (≈ 31.2 µg/mL) | MIC (Staphylococcus aureus [23]): 180 µM (≈ 62.4 µg/mL)

CC1(C)S[C@@H]2[C@H](NC(=O)[C@H](N)c3ccc(O)cc3)C(=O)N2[C@H]1C(=O)O [AMOXICILLIN]
MIC (Listeria monocytogenes [2]): 2 µM (≈ 0.731 µg/mL) | MIC (Enterococcus faecalis [4]): 2 µM (≈ 0.731 µg/mL) | MIC (Listeria monocytogenes [6]): 2 µM (≈ 0.731 µg/mL) | MIC (Listeria monocytogenes [7]): 4 µM (≈ 1.46 µg/mL) | MIC (Listeria monocytogenes [8]): 2 µM (≈ 0.731 µg/mL) | MIC (Enterococcus faecalis [9]): 2 µM (≈ 0.731 µg/mL) | MIC (Enterococcus faecium [10]): 60 µM (≈ 21.9 µg/mL) | MIC (Enterococcus faecium [11]): 500 µM (≈ 183 µg/mL) | MIC (Enterococcus faecium [12]): 250 µM (≈ 91.4 µg/mL) | MIC (Enterococcus faecium [13]): 250 µM (≈ 91.4 µg/mL)
